Screening results deposited in PubChem by SRMLSC.
Most compounds without a hit are left out; they make up all but 4.3% or so of the library.
WT yeast gro inh = growth inhibition of WT strain, primary screen, mitochondrial fusion inhibitor project, WT and mutant strains, chemical genetic; mitochondrial fusion phenotypic screen; inhibition, % at 10 µM; 190,000 tested, 2.1% active; AID 1362, 2008; in the data active = inhibition above about 58%; tested in S. cerevisiae
Yeast growth inh = growth inhibitors of yeast BB579 in restrictive medium, primary screen, yeast lifespan-shortening project, S. cerevisiae | OD615, 48 h | inhibition, % at 10 µM | 140,000 tested, 0.51% active;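 active = inhibition above a set limit, 3 SD over the mean compound inhibition, cut at about 44% in these data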
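Assay system – yeast BB579 (DeaD) · Dosing – single compound dose of 10 µM, 0.25% DMSO final · Detection – OD615 turbidity measurement · Buffer or medium – CSMM-D restrictive synthetic medium containing dextrose (glucose) · Benchmarks – positive control amphotericin B 10 µg/mL · Incubation – 48 h exposure, 30 °C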
Yeast lifespan up = compounds extending yeast replicative lifespan, primary screen, S. cerevisiae, OD615 | S. cerevisiae growth with nicotinamide; deaD strain in restrictive glucose medium | inhibition of the nicotinamide effect, % at 10 µM | 130,000 tested, 0.68% active;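 active = inhibition above a set limit, placed 3 SD over the median of all compounds, cut at about 26% in these data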
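assay system = DeaD-strain S. cerevisiae | measured by = absorbance at 615 nm | probe or stimulus = nicotinamide 1.5 mM | buffer or medium = CSMM-D glucose medium, restrictive | times = 48 h at 30 °C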
RAM network inh = inhibitors of the yeast RAM network, primary screen, dse1pr::URA3 reporter, 5-FOA selection; S. cerevisiae dse1pr::URA3 reporter, 5-FOA growth OD615, 2 d; analog-sensitive cbk1-as2 kinase mutant strain; inhibition, % at 50 µM; 190,000 tested, 1.8% active;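 active = inhibition above a set limit, 3 SD over mean compound inhibition, cut at about 8.4% in these data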;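 note: inhibition rescues growth on 5-FOA so higher OD means more RAM inhibition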
Hits are given with their value; – = inactive; · = no result given.

SMILES	WT yeast gro inh	Yeast growth inh	Yeast lifespan up	RAM network inh
O=C(c1ccc(-c2nnc(-c3ccccc3)o2)cc1)N1CCCCCC1	65	–	–	–
CC(C)N(CCc1ccncc1)C(=S)Nc1cccc(Cl)c1	–	·	·	–
Cn1c(=O)c2c(nc(SCC(=O)NCc3ccc4c(c3)OCO4)n2Cc2ccc(Cl)cc2)n(C)c1=O	–	–	·	–
CCCC1CCC(c2ccc(C(N)=O)cc2)CC1 (centres undefined)	–	–	–	–
CCOc1ccc2c(c1)OC(c1ccc(C)cc1)(C(F)(F)F)NC2=O (centres undefined)	60	–	–	–
COc1ccc2[nH]cc(CCn3ccc(=O)c(C)c3C)c2c1	–	·	·	–
CCOC(=O)CC(=O)CSc1nc(C)cc(-c2cccnc2)c1C#N	–	–	–	–
Cc1ccc(S(=O)(=O)Nc2ccccc2-c2ccccc2NS(=O)(=O)c2ccc(C)cc2)cc1	62	–	–	–
COc1ccc(-n2cnc3cc(C(=O)NCCN4CCOCC4)ccc32)cc1	–	·	·	–
CCOc1cc(C2/C(=C(/O)c3ccc(OC(C)C)cc3)C(=O)C(=O)N2CCCOC)ccc1O (centres undefined)	–	–	–	8.5
Cc1cccc(N2C(=O)/C(=C\c3ccc(OC(F)F)cc3)c3ccccc3C2=O)c1	–	–	47.2	–
COc1cccc2c1C(=O)C=C(C)C2=O	–	–	–	–
CC12CCC(c3nnc(SCc4ccc(Cl)cc4)nc31)C2(C)C (centres undefined)	–	–	·	–
Cc1cc(NCC(c2ccccc2)c2ccccc2)n2ncnc2n1	–	·	·	–
CCN1C(=O)C(CC(=O)Nc2ccc(OC)cc2)N(Cc2ccco2)C1=S (centres undefined)	–	–	–	–
Cc1ccc(-n2c(SCC(=O)NCc3ccco3)nc3sc4c(c3c2=O)CC(C)(C)SC4)cc1	–	–	–	10.1
CCOc1ccc(NC(=O)CC2C(=O)N(C)C(=S)N2CCCc2ccccc2)cc1 (centres undefined)	–	–	–	–
O=C(CSc1nnc2scc(-c3ccccc3)n12)NCc1ccc2c(c1)OCO2	–	–	–	9.6
COc1ccc(-c2cc(C(F)(F)F)nc(SCc3cccc(C(=O)O)c3)n2)cc1	–	–	–	–
O=C(CCSCCc1ccccn1)Nc1c(F)c(F)c(F)c(F)c1F	–	–	27	–
Cc1ccc(C)c2c1cc(C)c1nnc(SCC(=O)N3CCCc4ccccc43)n12	–	–	–	–
CS(=O)(=O)c1sc2nc(-c3cccs3)cc(-c3ccccc3)c2c1N	–	–	–	11
Cc1cc(C)cc(NC(=O)CN2CCC(NC(=O)Cc3ccccc3)CC2)c1	–	–	26.7	–
Cc1ccc(-c2nnn(CC(=O)N(c3cnc4ccccc4c3)C(C(=O)NC3CCCC3)c3ccncc3)n2)o1 (centres undefined)	–	·	·	8.6
CCCCCCCCC/C(=N\O)c1ccccn1	74	100	–	–
SMILES	WT yeast gro inh	Yeast growth inh	Yeast lifespan up	RAM network inh
O=C(NCc1ccccc1)C1=C[C@@H](c2ccc(Br)cc2)C[C@@H](OCc2ccc(CO)cc2)O1	–	·	·	8.8
COc1ccccc1CCNC(=O)CCSc1nc(-c2ccco2)cc(C(F)(F)F)n1	–	–	·	–
C#CCOCCOCCOCCNc1nc(N2CCN(C(=O)[C@H](CCC(=O)O)n3cc(C(N)CC(C)C)nn3)CC2)nc(N2CCN(C(=O)[C@H](CCC(=O)O)n3cc(C(N)CC(C)C)nn3)CC2)n1 (some centres undefined)	–	·	·	–
COC(=O)c1ccccc1NC(=O)c1ccc(COc2cccc3ccccc23)o1	–	–	–	–
O=C(NC1CCN(C(=O)Nc2ccccc2Cl)CC1)c1ccccc1	–	·	·	–
CCc1ccc(S(=O)(=O)NCc2csc(-c3ccccc3)n2)s1	–	–	–	–
COC(=O)/C(=N\Nc1ccccc1)Sc1nnc(-c2ccc(OC)cc2)n1C	–	–	–	–
CCC(C)(C)NC(=O)C(c1ccncc1)N(C(=O)Cn1nnc2ccccc21)c1cc2c(cc1C(C)=O)OCO2 (centres undefined)	–	·	·	–
Cc1nn(C(C)C(=O)NCC2CCCO2)c(=O)c2cc3occc3n12 (centres undefined)	61	–	–	–
O=C(Cc1sc(Nc2ccccc2)nc1-c1ccccc1)NCc1ccccc1	–	–	–	–
Cc1ccccc1OCC(=O)Nc1ccccc1N1CCOCC1	–	–	–	–
O=C(COC(=O)C12CC3CC(CC(C3)C1)C2)NC12CC3CC(CC(C3)C1)C2	80	–	–	–
CN(C)CCCN(C(=O)c1ccc(N2C(=O)CCC2=O)cc1)c1nc2c(F)cccc2s1	–	·	·	–
Cc1ccc(S(=O)(=O)c2c(COC(=O)c3ccc(Cl)cc3)c(-c3ccccc3)nn2C)cc1	–	–	–	–
CCc1cccc(NC(=O)c2cc(S(=O)(=O)N(C)C)ccc2N2CCCC2)c1	–	·	·	11.3
CC(NS(=O)(=O)c1ccc(Br)cc1)C(N)=O (centres undefined)	66	–	–	–
COc1ccccc1C(=O)N(CCN(C)C)c1nc2cc(C)cc(C)c2s1	–	·	·	–
O=C1OCC(CO)(CO)N=C1NNc1ccccc1Cl	–	98	–	–
CCCN(CCC)CCNC(=O)C1c2ccccc2C(=O)N2CCc3ccccc3C12 (centres undefined)	–	·	·	–
CN1CCN(CC(O)(c2ccc(Cl)cc2)c2ccc(Cl)cc2)CC1	82	·	·	–
COc1ccc(OC)c(S(=O)(=O)Nc2ccc(O)c3ccccc23)c1	62	–	·	–
Cc1c(N/C=C/C(=O)c2ccc(Cl)cc2)c(=O)n(-c2ccccc2)n1C	–	–	–	–
Cc1nnc(SCc2cccc([N+](=O)[O-])c2)[nH]c1=O	–	·	·	–
CN(C1=C(NC(=O)c2ccc(Cl)cc2)C(=O)c2ccccc2C1=O)c1ccccc1	73	–	–	–
C=CCn1nnnc1-c1cc(Cl)cc(Cl)c1	–	·	·	–
SMILES	WT yeast gro inh	Yeast growth inh	Yeast lifespan up	RAM network inh
COc1cc(/C=C(\C#N)C(=O)Nc2ccccc2C(=O)O)cc(Cl)c1OC	–	·	·	–
Cc1ccc(C2CC(C(F)(F)F)n3nc(C(=O)Nc4c(C)n(C)n(-c5ccccc5)c4=O)cc3N2)cc1 (centres undefined)	–	·	·	9.9
CCCOc1ccc(C(C)=O)cc1CSc1nc(O)cc(=O)[nH]1	–	–	–	–
Oc1c(C(Nc2ccccn2)c2cccnc2)cc(Cl)c2cccnc12 (centres undefined)	–	–	28	–
CC1CCN(c2ncnc3c2cnn3Cc2ccc(Cl)cc2)CC1	63	–	–	–
CS(=O)(=O)N(CC(=O)NC1CCCC1)C1CCCCC1	–	·	·	–
